Measured values taken from PMC3144758 (Bioorganic chemistry, 2010).

Target: Tip60 (Homo sapiens, UniProt Q92993)
Assay: Radioactive HAT inhibition assay, Tip60
Format: biochemical
Method in brief: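 Recombinant Tip60 acetylates H4 N-terminal 20-mer peptide (100 μM) using [14C]acetyl-CoA (10 μM) at varied DMSO levels, 30 °C, in 50 mM HEPES pH 8.0, 0.1 mM EDTA, 50 μg/mL BSA, 1 mM DTT. Enzyme added after 5 min equilibration. Initial rates measured (<10% substrate consumed) by P81 filter binding, bicarbonate washes and scintillation. Readouts are fractional activity retained and IC50 (50% activity blocked). Runs at least twice.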

Chain of Tip60 (Q92993 whole entry): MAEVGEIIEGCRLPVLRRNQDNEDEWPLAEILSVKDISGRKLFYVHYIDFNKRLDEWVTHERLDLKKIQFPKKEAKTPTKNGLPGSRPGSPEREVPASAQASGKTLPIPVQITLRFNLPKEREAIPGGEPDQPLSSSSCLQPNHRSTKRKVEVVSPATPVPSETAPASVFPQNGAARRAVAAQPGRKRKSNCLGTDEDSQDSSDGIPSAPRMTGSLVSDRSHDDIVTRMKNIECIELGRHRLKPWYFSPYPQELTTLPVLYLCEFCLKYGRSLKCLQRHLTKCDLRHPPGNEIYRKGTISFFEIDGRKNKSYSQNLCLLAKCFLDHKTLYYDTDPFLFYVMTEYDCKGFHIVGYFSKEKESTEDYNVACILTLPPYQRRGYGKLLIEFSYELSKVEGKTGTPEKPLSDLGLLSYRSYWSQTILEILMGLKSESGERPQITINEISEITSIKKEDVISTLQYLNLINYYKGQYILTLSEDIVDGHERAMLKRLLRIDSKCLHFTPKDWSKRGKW

Question: What does the source list for C[S+](C)[O-] [DMSO]?
Answer: IC50 of DMSO on Tip60 activity (DMSO (v/v), H4-20 100 μM, [14C]acetyl-CoA 10 μM): 37%; Retained activity of Tip60 (at 30% of DMSO): 90%
